The values below come from ChEMBL document CHEMBL1221310, “Discovery of potent HIV integrase inhibitors active against raltegravir resistant viruses” (Bioorg Med Chem Lett, 2010).

In series [1] the test system is Human immunodeficiency virus. As to the kind of experiment: Antiviral activity against raltegravir-resistant HIV expressing integrase N155H/E92Q mutant infected in HEK293T cells after 48 hrs by luciferase reporter gene assay. The format is functional, organism-based, HEK-293T. The note with it: for EC50: hek-293t; for pEC50: Human immunodeficiency virus 1, HEK-293T, 48 h, read-out: EC50. A digest of the protocol:
(§1)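 VSV-G-pseudotyped, env-deleted HIV-1 carrying luciferase in nef, made by cotransfecting 293T cells; integrase resistance mutations introduced by site-directed mutagenesis. 293T cells seeded 16 h before compound, preincubated with compound 4 h at 37 °C, then infected with virus giving about 10,000 luciferase light units without compound. Luciferase read 48 h post-infection.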
Background: A reporter such as luciferase makes a cellular process visible.

Series [2] has as its system Human immunodeficiency virus. The experiment in a line: Antiviral activity against wild type HIV assessed as inhibition of p24 antigen production after 48 hrs by cell based luciferase reporter gene assay. The format is functional, organism-based. Particulars: Human immunodeficiency virus 1, 48 h; call rule not given here.
The nature of series [3]: Inhibition of HIV integrase after 2 hrs by combined strand transfer assay. Set-up: species or system Human immunodeficiency virus. Particulars: for pIC50: read-out: IC50. An outline of the steps: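 Integrase (400 ng) was incubated 2 h at 37 °C with 30 nM pre-processed U5 LTR duplex substrate, one strand DIG-tagged and the other biotin-tagged. 3′-processing/strand-transfer products were captured on streptavidin plates and detected with anti-DIG-alkaline phosphatase and p-nitrophenyl phosphate.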

Series [4] has as its system Human immunodeficiency virus. The experiment in a line: Antiviral activity against raltegravir-resistant HIV expressing integrase Q148H/G140S mutant infected in HEK293T cells after 48 hrs by luciferase reporter gene assay. The format is functional, organism-based. Particulars: Human immunodeficiency virus 1, HEK-293T. An outline of the steps: as §1
Series [5] can be described thus: Half life in microsomes. The format is ADME, Microsome.
The subject of series [6] is Human immunodeficiency virus. The experiment in a line: Antiviral activity against raltegravir-resistant HIV expressing integrase N155H/E92Q mutant infected in HEK293T cells after 48 hrs by luciferase reporter gene assay in presence of 10% FBS. The note with it: Human immunodeficiency virus 1, HEK-293T. The format is functional, organism-based. A digest of the protocol:
as §1

Series [7] relates to Human immunodeficiency virus. As to the kind of experiment: Antiviral activity against wild type HIV assessed as inhibition of p24 antigen production after 48 hrs by cell based luciferase reporter gene assay in presence of 50% normal human serum. The format is functional, organism-based. The note with it: Human immunodeficiency virus 1, 48 h.
Series [8] has as its system Human immunodeficiency virus. As to the kind of experiment: Antiviral activity against wild type HIV assessed as inhibition of p24 antigen production after 48 hrs by cell based luciferase reporter gene assay in presence of 10% normal human serum. The format is functional, organism-based. Particulars: Human immunodeficiency virus 1, 48 h.
The subject of series [9] is Human immunodeficiency virus. The experiment in a line: Antiviral activity against raltegravir-resistant HIV expressing integrase Q148H/G140S mutant infected in HEK293T cells after 48 hrs by luciferase reporter gene assay in presence of 10% FBS. The format is functional, organism-based. Particulars: Human immunodeficiency virus 1, HEK-293T. A digest of the protocol: as §1

pEC50, pIC50: −log10 of the molar value. Bounds are passed on as bounds.

As for `CC(C)N(C)C(=O)N(C)c1cc(N2CCOCC2)cn2c(=O)c(O)c(-c3ncc(Cc4ccc(F)cc4)s3)nc12`, the EC50 entry in series [1] was “Not Active”. Besides, the pEC50 – broadly, the negative decadic logarithm of the EC50, by convention in mol/L – in series [2] was 7.78; in series [4], 6.92. The IC50 result in series [3] is “Not Active”.

For the compound `CC(O)c1cc(N2CCOCC2)cn2c(=O)c(O)c(-c3ncc(Cc4ccc(F)cc4)s3)nc12` (stereo not drawn), the EC50 entry in [1] was “Not Active”. For the same compound, the values for the pEC50 in series [2] and in [4] were 7.98 and 6.10, respectively. Moreover, the IC50 result in [3] is reported as “Not Active”.

Regarding `CN1CCN(c2cc(N(C)C)cn3c(=O)c(O)c(-c4ncc(Cc5ccc(F)cc5)s4)nc23)C1=O`, the pEC50 in [1] is 7.49; in series [2], 7.71; in series [4] it was 7.03. For the same compound, the pIC50 (in general, the IC50 on a negative log10 scale, so that one unit is a factor of ten) in [3] is 7.05.

Regarding `CC(c1cc(N2CCOCC2)cn2c(=O)c(O)c(-c3ncc(Cc4ccc(F)cc4)s3)nc12)N1CCCCC1` (stereo not drawn), the EC50 entry in [1] is given as “Not Active”. Also, the pEC50 is 6.96 in [2] and 5.26 in series [4]. The IC50 entry in [3] is given as “Not Active”.

For `CC(NC1CC1)c1cc(N2CCN(C)C2=O)c2nc(-c3ncc(Cc4ccc(F)cc4)s3)c(O)c(=O)n2c1` (stereo not drawn), in series [1], the EC50 entry is reported as “Not Active”. Besides, the pEC50 in series [2] is 7.94; in series [4] it was 6.57. Further, the IC50 result in [3] is given as “Not Active”.

In the case of `CN1CCN(c2cc(N3CCNCC3=O)cn3c(=O)c(O)c(-c4ncc(Cc5ccc(F)cc5)s4)nc23)C1=O`, the EC50 entry in series [1] is “Not Active”. Also, the pEC50 was 7.57 in series [2] and 5.96 in series [4]. For the same compound, in [3], the IC50 entry is on record as “Not Active”.

As to `CC(C)N1CCN(c2cc(N3CCOCC3)cn3c(=O)c(O)c(-c4ncc(Cc5ccc(F)cc5)s4)nc23)C1=O`, the pEC50 in series [1] was 8.01; in [2] it was 8.12; in series [4], 7.74. Moreover, in series [3], the pIC50 is 7.72.

In the case of `CN1CCN(c2cc(CN3CCOCC3)cn3c(=O)c(O)c(-c4ncc(Cc5ccc(F)cc5)s4)nc23)C1=O`, the figures for the pEC50 in series [1], in series [2] and in series [4] were 7.84, 8.46 and 6.61, respectively. Besides, in series [3], the pIC50 was 7.60.

For the compound `O=c1c(O)c(-c2ncc(Cc3ccc(F)cc3)s2)nc2c(N3CCCS3(=O)=O)cc(N3CCOCC3)cn12`, the negative-log EC50 (pEC50) is 7.31 in [1], 8.19 in series [2] and 6.55 in [4]. Also, the pIC50 in series [3] is 7.32.

Take `O=C1CCCN1c1cc(N2CCOCC2)cn2c(=O)c(O)c(-c3ncc(Cc4ccc(F)cc4)s3)nc12`: in series [1], the EC50 result is listed as “Not Active”. For the same compound, the pEC50 is 7.68 in series [2] and 6.47 in series [4]. In [3], the IC50 entry was “Not Active”.

On to `O=c1c(O)c(-c2ncc(Cc3ccc(F)cc3)s2)nc2c(Br)cc(N3CCOCC3)cn12`, for which the pEC50 was 7.72 in [1], 7.85 in [2] and 5.60 in series [4]. Also, the pIC50 in series [3] was 7.38.

Regarding `O=c1c(O)c(-c2ncc(Cc3ccc(F)cc3)s2)nc2ccc(N3CCOCC3)cn12`, the pEC50 in [1] was 7.13; in [2], 7.49; in [4], 5.52. In addition, the pIC50 in series [3] was 7.70.

As for `CN1CCN(c2cc(N3CCOCC3)cn3c(=O)c(O)c(-c4ncc(Cc5ccc(F)cc5)s4)nc23)C1=O`, the pEC50 was 8.00 in [1], 7.62 in series [2] and 7.15 in series [4]. Also, the pIC50 in series [3] is 7.33.

With `CN1CCN(c2cc(N3CCCOC3=O)c3nc(-c4ncc(Cc5ccc(F)cc5)s4)c(O)c(=O)n3c2)CC1`, in [5], the half-life (in general, the time in which the quantity being followed falls by half) was determined as 67.8 min. The negative logarithm of the EC50 (pEC50) in series [6] is 8.31; in series [7] it was 8.18; in series [8], 8.46; in series [9], 7.53.

Turning to `CN1CCCN(c2cc(N3CCOCC3)cn3c(=O)c(O)c(-c4ncc(Cc5ccc(F)cc5)s4)nc23)C1=O`, the results for the pEC50 in series [1], in series [2] and in [4] were 7.67, 7.94 and 7.47, respectively. Further, in series [3], the IC50 result was “Not Active”.

As for `CC(C)N(C)C(=O)Nc1cc(N2CCOCC2)cn2c(=O)c(O)c(-c3ncc(Cc4ccc(F)cc4)s3)nc12`, in [1], the EC50 result is “Not Active”. The pEC50 is 7.66 in series [2] and less than 5.00 in series [4]. In series [3], the IC50 entry was “Not Active”.

`CC1CN(C)CCN1c1cc(N2CCCOC2=O)c2nc(-c3ncc(Cc4ccc(F)cc4)s3)c(O)c(=O)n2c1` (stereo not drawn): the half-life in [5] was determined as 18 min. For the same compound, the pEC50 was 8.28 in series [6], 8.26 in series [7], 8.38 in [8] and 7.39 in series [9].

Take `CN1CCN(c2cc(N3CCOCC3)cn3c(=O)c(O)c(-c4ncc(Cc5ccc(F)cc5)s4)nc23)S1(=O)=O`: the values for the pEC50 in [1], in series [2] and in series [4] were 7.73, 8.07 and 6.95, respectively. Moreover, in [3], the pIC50 was 7.42.

Turning to `CC(C)N1CCN(c2cc(N3CCN(C)C3=O)c3nc(-c4ncc(Cc5ccc(F)cc5)s4)c(O)c(=O)n3c2)CC1`, the pEC50 in series [1] is 8.05; in series [2] it was 8.17; in [4], 7.68. Also, the pIC50 in series [3] is 7.72.

Consider `O=C1OCCN1c1cc(N2CCOCC2)cn2c(=O)c(O)c(-c3ncc(Cc4ccc(F)cc4)s3)nc12`, for which the pEC50 was 7.60 in series [1], 8.15 in [2] and 6.97 in [4]. Besides, the negative-log IC50 (pIC50) in series [3] was 7.59.

In the case of `CC(=O)c1cc(N2CCOCC2)cn2c(=O)c(O)c(-c3ncc(Cc4ccc(F)cc4)s3)nc12`, the EC50 entry in series [1] is “Not Active”. Also, the pEC50 in series [2] is 8.02; in series [4] it was 6.05. Further, in series [3], the negative-log IC50 (pIC50) was 7.82.

`O=C1CNCCN1c1cc(N2CCOCC2)cn2c(=O)c(O)c(-c3ncc(Cc4ccc(F)cc4)s3)nc12` registered a half-life in [5] of 52 min. The negative logarithm of the EC50 (pEC50) in series [6] is 8.17; in series [7], 8.21; in [8], 8.40; in series [9] it was 7.46.

As for `COc1cc(N2CCOCC2)cn2c(=O)c(O)c(-c3ncc(Cc4ccc(F)cc4)s3)nc12`, the EC50 result in series [1] was “Not Active”. Besides, the pEC50 in series [2] was 7.00; in [4], 5.23. Further, the IC50 entry in series [3] is recorded as “Not Active”.

For the compound `O=C1OCCCN1c1cc(N2CCOCC2)cn2c(=O)c(O)c(-c3ncc(Cc4ccc(F)cc4)s3)nc12`, the negative logarithm of the EC50 (pEC50) was 7.98 in series [1], 8.37 in [2] and 7.78 in [4]. In addition, the IC50 entry in series [3] was “Not Active”.

For the compound `O=C(c1cc(N2CCOCC2)cn2c(=O)c(O)c(-c3ncc(Cc4ccc(F)cc4)s3)nc12)N1CCCC1`, the values for the pEC50 in series [1], in series [2] and in series [4] were 6.70, 7.09 and 5.93, respectively. Besides, in series [3], the pIC50 is 7.15.
